# According to publication PMC8426090 (ACS chemical neuroscience, 2021):
# “Also recorded” adds a separate entry of the source. Structures can show the parent of a compound that is named as a salt.
# Tests used:
# [1] = system: other receptors of the D2 receptor family; other receptors found in the brain; settings: cited from earlier work
# [2] = human liver microsome stability assay; assay type: in vitro ADME; settings: 1 h (60 min), 37 °C, NADPH 1 mM, pooled human liver microsomes
# Summary of the method: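 Test compound (from a 100× stock) preincubated 5 min at 37 °C with pooled human liver microsomes in 100 mM phosphate buffer pH 7.4. NADPH (1 mM final) started the reaction, run 30 or 60 min at 37 °C and quenched with cold acetonitrile. Supernatant analysed by C18 HPLC (UV 265 nm), with remaining parent expressed relative to the 0 min sample. Dextromethorphan was the positive control; negative controls were heat-inactivated microsomes and no NADPH. Triplicate.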
# dopamine D2 receptor [3] = biological target: dopamine D2 receptor (Rattus norvegicus, UniProt P61169); test: in vitro autoradiography on rat brain sections; assay type: binding; settings: transaxial and coronal/transversal sections; excess competitor
# dopamine D2 receptor [4] = settings: co-incubation with guanylylimidodiphosphate; cited from earlier work
# D2^high = settings: cited from earlier work
# [5] = biodistribution of [3H]MCL-536 in the rat brain; assay type: in vivo, Sprague–Dawley rats; settings: for uptake in striatum, % injected dose per gram wet tissue: 15 min after tail vein injection
# [6] = biodistribution of [3H]MCL-536 in peripheral organs; assay type: in vivo, Sprague–Dawley rats
# Sequence of dopamine D2 receptor (Rattus norvegicus, UniProt P61169) (P61169 whole entry): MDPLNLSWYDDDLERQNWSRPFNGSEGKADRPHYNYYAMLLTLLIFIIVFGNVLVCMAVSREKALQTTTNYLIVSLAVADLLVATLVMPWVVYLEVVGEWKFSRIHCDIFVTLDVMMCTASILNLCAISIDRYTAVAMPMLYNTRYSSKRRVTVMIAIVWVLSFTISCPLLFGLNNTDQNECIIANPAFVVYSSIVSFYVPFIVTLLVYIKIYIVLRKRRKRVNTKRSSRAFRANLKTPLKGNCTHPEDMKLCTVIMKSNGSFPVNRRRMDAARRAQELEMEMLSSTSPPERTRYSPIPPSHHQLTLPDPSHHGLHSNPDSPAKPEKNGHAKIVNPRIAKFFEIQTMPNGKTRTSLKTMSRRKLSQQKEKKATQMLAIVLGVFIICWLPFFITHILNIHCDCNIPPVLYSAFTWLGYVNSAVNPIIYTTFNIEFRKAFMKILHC
smiles,measurement,setting,value
[3H]C(C)C([3H])N1CCc2cc(OCCCF)cc3c2[C@H]1Cc1cccc(O)c1-3 (stereo partly shown) [MCL-536],affinity for other receptors found in the brain / other receptors tested,[1],little to no affinity
same,affinity for other receptors of the D2 receptor family,[1],but not for the other receptors of the D2 subfamily; also recorded: but not to other receptors of the D2 receptor family
same,compound remaining intact after incubation with human liver microsomes,[2],about 75%
"CCCN1CCc2cccc3c2[C@H]1Cc1ccc(O)c(O)c1-3 [NPA, (R)-(−)-N-n-propylnorapomorphine]",effect on binding of [3H]MCL-536 on brain sections (summary statements),dopamine D2 receptor [3],abolished
"Nc1nc2c(ncn2[C@@H]2O[C@H](COP(=O)(O)OP(=O)(O)NP(=O)(O)O)[C@@H](O)[C@H]2O)c(=O)[nH]1 [Gpp(NH)p, guanylylimidodiphosphate]",effect on binding of [3H]MCL-536 on brain sections (summary statements),dopamine D2 receptor [3],abolished binding
same,binding of [3H]MCL-536 to D2high on co-incubation,dopamine D2 receptor [4],abolished binding to D2^high
"C[C@H](N)Cc1ccccc1 [Amphetamine, d-amphetamine sulfate]","increase in D2high, measured in the striatum in vivo",D2^high; in vivo,~2.36 fold
same,elevation of D2high in vitro in the same tissue,"D2^high; striatum, in vitro",2.44 fold
[3H]C(C)C([3H])N1CCc2cc(OCCCF)cc3c2[C@H]1Cc1cccc(O)c1-3 (stereo partly shown) [[^3H]MCL-536],brain uptake values 4 h after injection,[5]; 4 h after injection,almost baseline
same,"uptake in striatum, % injected dose per gram wet tissue",[5]; female rats,0.42 %ID/g
same,course of %ID/g in the striatum,"[5]; females, 60 min postinjection",stable
same,baseline binding in cerebellum,[5]; male and female rats,≤ 0.1 %ID/g
same,"uptake in striatum, % injected dose per gram wet tissue",[5]; male rats,0.28 %ID/g
same,decline of %ID/g in the striatum,"[5]; males, 60 min postinjection",about 25%
same,time of maximum %ID/g in peripheral tissues,[6]; all peripheral tissues,15 min
same,reduction of levels in fatty tissue,[6]; at 60 min,about 2/3
same,decline of %ID/g in the kidneys,"[6]; by 60 min, both sexes",about 60%
CCN1CCC[C@H]1CNC(=O)c1c(O)c(Cl)cc(Cl)c1OC [raclopride],effect on binding of [3H]MCL-536 on brain sections (summary statements),dopamine D2 receptor [3],completely abolished
CCN1CCCC1CNC(=O)c1cc(S(N)(=O)=O)ccc1OC (stereo not shown) [sulpiride],effect on binding of [3H]MCL-536 on brain sections (summary statements),dopamine D2 receptor [3],completely abolished
